Laboratory results reported in ChEMBL document CHEMBL1154352, “Toll-like receptor 7 selective synthetic oligoribonucleotide agonists: synthesis and structure-activity relationship studies” (J Med Chem, 2009).

What was measured:
Type in all cases: functional, cell-based
PBMC [1] = assay: Immunomodulatory activity in human PBMC assessed as induction of IL12 after 24 hrs
Outline: (§1)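 Human PBMCs plated at 5 × 10^6 cells/mL; compounds dissolved in PBS added at various concentrations, 37 °C for 24 h. Supernatant cytokines/chemokines quantified with human Luminex multiplex kit.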

PBMC [2] = assay: Immunomodulatory activity in human PBMC assessed as induction of IL1-beta after 24 hrs; outline: as §1
PBMC [3] = assay: Immunomodulatory activity in human PBMC assessed as induction of IP10 after 24 hrs; outline: as §1

Measured: Activity

Nc1ccn([C@@H]2O[C@H](COP(=O)(S)O[C@H]3[C@@H](O)[C@H](n4cnc5c(N)ncnc54)O[C@@H]3COP(=O)(S)O[C@H]3[C@@H](O)[C@H](n4ccc5c(=O)[nH]c(N)nc54)O[C@@H]3COP(=O)(S)O[C@H]3[C@@H](O)[C@H](n4ccc(=O)[nH]c4=O)O[C@@H]3COP(=O)(S)O[C@H]3[C@@H](O)[C@H](n4ccc(=O)[nH]c4=O)O[C@@H]3COP(=O)(S)O[C@H]3[C@@H](O)[C@H](n4cnc5c(N)ncnc54)O[C@@H]3COP(=O)(S)O[C@H]3[C@@H](O)[C@H](n4cnc5c(N)ncnc54)O[C@@H]3CO)[C@@H](OP(=O)(S)OC[C@H]3O[C@@H](n4ccc5c(=O)[nH]c(N)nc54)[C@H](O)[C@@H]3OP(=O)(S)OC[C@H]3O[C@@H](n4ccc(N)nc4=O)[C@H](O)[C@@H]3OP(=O)(S)OC[C@H]3O[C@@H](n4ccc(=O)[nH]c4=O)[C@H](O)[C@@H]3OP(=O)(S)OC[C@H]3O[C@@H](n4ccc(=O)[nH]c4=O)[C@H](O)[C@@H]3OP(=O)(S)OCC(O)COP(=O)(S)O[C@H]3[C@@H](O)[C@H](n4ccc(=O)[nH]c4=O)O[C@@H]3COP(=O)(S)O[C@H]3[C@@H](O)[C@H](n4ccc(=O)[nH]c4=O)O[C@@H]3COP(=O)(S)O[C@H]3[C@@H](O)[C@H](n4ccc(N)nc4=O)O[C@@H]3COP(=O)(S)O[C@H]3[C@@H](O)[C@H](n4ccc5c(=O)[nH]c(N)nc54)O[C@@H]3COP(=O)(S)O[C@H]3[C@@H](O)[C@H](n4ccc(N)nc4=O)O[C@@H]3COP(=O)(S)O[C@H]3[C@@H](O)[C@H](n4cnc5c(N)ncnc54)O[C@@H]3COP(=O)(S)O[C@H]3[C@@H](O)[C@H](n4ccc5c(=O)[nH]c(N)nc54)O[C@@H]3COP(=O)(S)O[C@H]3[C@@H](O)[C@H](n4ccc(=O)[nH]c4=O)O[C@@H]3COP(=O)(S)O[C@H]3[C@@H](O)[C@H](n4ccc(=O)[nH]c4=O)O[C@@H]3COP(=O)(S)O[C@H]3[C@@H](O)[C@H](n4cnc5c(N)ncnc54)O[C@@H]3COP(=O)(S)O[C@H]3[C@@H](O)[C@H](n4cnc5c(N)ncnc54)O[C@@H]3CO)[C@H]2O)c(=O)n1 (some centres undefined)
active: PBMC [1] Dose-dependent effect | PBMC [2] Dose-dependent effect | PBMC [3] Dose-dependent effect

Nc1ccn([C@@H]2O[C@H](COP(=O)(S)O[C@H]3[C@@H](O)[C@H](n4cnc5c(N)ncnc54)O[C@@H]3COP(=O)(S)O[C@H]3[C@@H](O)[C@H](n4ccc5c(=O)[nH]c(N)nc54)O[C@@H]3COP(=O)(S)O[C@H]3[C@@H](O)[C@H](n4ccc(=O)[nH]c4=O)O[C@@H]3COP(=O)(S)O[C@H]3[C@@H](O)[C@H](n4ccc5c(=O)[nH]c(N)nc54)O[C@@H]3COP(=O)(S)O[C@H]3[C@@H](O)[C@H](n4cnc5c(N)ncnc54)O[C@@H]3COP(=O)(S)O[C@H]3[C@@H](O)[C@H](n4cnc5c(N)ncnc54)O[C@@H]3CO)[C@@H](OP(=O)(S)OC[C@H]3O[C@@H](n4ccc5c(=O)[nH]c(N)nc54)[C@H](O)[C@@H]3OP(=O)(S)OC[C@H]3O[C@@H](n4ccc(N)nc4=O)[C@H](O)[C@@H]3OP(=O)(S)OC[C@H]3O[C@@H](n4ccc(=O)[nH]c4=O)[C@H](O)[C@@H]3OP(=O)(S)OC[C@H]3O[C@@H](n4ccc(=O)[nH]c4=O)[C@H](O)[C@@H]3OP(=O)(S)OCC(O)COP(=O)(S)O[C@H]3[C@@H](O)[C@H](n4ccc(=O)[nH]c4=O)O[C@@H]3COP(=O)(S)O[C@H]3[C@@H](O)[C@H](n4ccc(=O)[nH]c4=O)O[C@@H]3COP(=O)(S)O[C@H]3[C@@H](O)[C@H](n4ccc(N)nc4=O)O[C@@H]3COP(=O)(S)O[C@H]3[C@@H](O)[C@H](n4ccc5c(=O)[nH]c(N)nc54)O[C@@H]3COP(=O)(S)O[C@H]3[C@@H](O)[C@H](n4ccc(N)nc4=O)O[C@@H]3COP(=O)(S)O[C@H]3[C@@H](O)[C@H](n4cnc5c(N)ncnc54)O[C@@H]3COP(=O)(S)O[C@H]3[C@@H](O)[C@H](n4ccc5c(=O)[nH]c(N)nc54)O[C@@H]3COP(=O)(S)O[C@H]3[C@@H](O)[C@H](n4ccc(=O)[nH]c4=O)O[C@@H]3COP(=O)(S)O[C@H]3[C@@H](O)[C@H](n4ccc5c(=O)[nH]c(N)nc54)O[C@@H]3COP(=O)(S)O[C@H]3[C@@H](O)[C@H](n4cnc5c(N)ncnc54)O[C@@H]3COP(=O)(S)O[C@H]3[C@@H](O)[C@H](n4cnc5c(N)ncnc54)O[C@@H]3CO)[C@H]2O)c(=O)n1 (some centres undefined)
active: PBMC [1] Dose-dependent effect | PBMC [2] Dose-dependent effect | PBMC [3] Dose-dependent effect

Nc1ccn([C@@H]2O[C@H](COP(=O)(S)O[C@H]3[C@@H](O)[C@H](n4cnc5c(N)ncnc54)O[C@@H]3COP(=O)(S)O[C@H]3[C@@H](O)[C@H](n4cnc5c(N)ncnc54)O[C@@H]3CO)[C@@H](OP(=O)(S)OC[C@H]3O[C@@H](n4ccc(=O)[nH]c4=O)[C@H](O)[C@@H]3OP(=O)(S)OC[C@H]3O[C@@H](n4ccc5c(=O)[nH]c(N)nc54)[C@H](O)[C@@H]3OP(=O)(S)OC[C@H]3O[C@@H](n4cnc5c(N)ncnc54)[C@H](O)[C@@H]3OP(=O)(S)OC[C@H]3O[C@@H](n4ccc(N)nc4=O)[C@H](O)[C@@H]3OP(=O)(S)OC[C@H]3O[C@@H](n4ccc5c(=O)[nH]c(N)nc54)[C@H](O)[C@@H]3OP(=O)(S)OC[C@H]3O[C@@H](n4ccc(N)nc4=O)[C@H](O)[C@@H]3OP(=O)(S)OC[C@H]3O[C@@H](n4ccc(=O)[nH]c4=O)[C@H](O)[C@@H]3OP(=O)(S)OC[C@H]3O[C@@H](n4ccc(=O)[nH]c4=O)[C@H](O)[C@@H]3OP(=O)(S)OCC(O)COP(=O)(S)O[C@H]3[C@@H](O)[C@H](n4ccc(=O)[nH]c4=O)O[C@@H]3COP(=O)(S)O[C@H]3[C@@H](O)[C@H](n4ccc(=O)[nH]c4=O)O[C@@H]3COP(=O)(S)O[C@H]3[C@@H](O)[C@H](n4ccc(N)nc4=O)O[C@@H]3COP(=O)(S)O[C@H]3[C@@H](O)[C@H](n4ccc5c(=O)[nH]c(N)nc54)O[C@@H]3COP(=O)(S)O[C@H]3[C@@H](O)[C@H](n4ccc(N)nc4=O)O[C@@H]3COP(=O)(S)O[C@H]3[C@@H](O)[C@H](n4cnc5c(N)ncnc54)O[C@@H]3COP(=O)(S)O[C@H]3[C@@H](O)[C@H](n4ccc5c(=O)[nH]c(N)nc54)O[C@@H]3COP(=O)(S)O[C@H]3[C@@H](O)[C@H](n4ccc(=O)[nH]c4=O)O[C@@H]3COP(=O)(S)O[C@H]3[C@@H](O)[C@H](n4ccc(N)nc4=O)O[C@@H]3COP(=O)(S)O[C@H]3[C@@H](O)[C@H](n4cnc5c(N)ncnc54)O[C@@H]3COP(=O)(S)O[C@H]3[C@@H](O)[C@H](n4cnc5c(N)ncnc54)O[C@@H]3CO)[C@H]2O)c(=O)n1 (some centres undefined)
active: PBMC [1] Dose-dependent effect | PBMC [2] Dose-dependent effect | PBMC [3] Dose-dependent effect
